Reference: ChEMBL document CHEMBL4428071 (J Med Chem, 2016)
Calls of active or inactive are those of the source. The calls are words filed in the database; no cut-off is given here.

Experiments:
[1] = biological target: T1, Mast/stem cell growth factor receptor Kit (Homo sapiens, UniProt P10721, T670I); experiment: Inhibition of cKIT T670I mutant in human GIST-5R cells assessed as downregulation of AKT phosphorylation at S473 after 1 hr by Western blot analysis; type: cell-based
In short: (§1)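 GIST-T1 or GIST-5R cells in DMEM with 10% FBS were treated with serially diluted compound for 1 h. Cells were then lysed and analysed by western blotting.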

[2] = biological target: T2, Mast/stem cell growth factor receptor Kit (Homo sapiens, UniProt P10721); experiment: Inhibition of wild type cKIT in human GIST-T1 cells assessed as downregulation of AKT phosphorylation at S473 after 1 hr by Western blot analysis; type: cell-based
In short: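 GIST-T1 cells in DMEM with 10% FBS were exposed to serially diluted compound for 1 h, then lysed. Lysates were analysed by western blot with phospho-specific antibodies against AKT (Ser473), ERK1/2 (Thr202/Tyr204) and S6 ribosomal protein (Ser235/236), each alongside its total protein.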

[3] = tested on: Mast/stem cell growth factor receptor Kit (Homo sapiens), P10721 [T670I]; experiment: Inhibition of […] cKIT T670I mutant in human GIST-5R cells assessed as cell growth inhibition after 72 hrs by cell titer-glo assay; type: cell-based
[4] = tested on: BaF3; experiment: Antitumor activity against TEL-fused cKIT T670I mutant expressing mouse BA/F3 cells allografted in nu/nu mouse assessed as tumor growth inhibition at 25 mg/kg, ip administered daily for 10 days; type: functional; conditions: 240 h, read-out: TGI
In short: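 Female nu/nu mice, 5 weeks old at purchase, given 1 million BaF3-TEL-cKIT-T670I cells in PBS/Matrigel 1:1 subcutaneously on the right flank. At tumour volume 200–400 mm3, randomised into groups of 7 and dosed IP daily for 10 days (25, 50, 100 mg/kg/d or vehicle: 0.5% methylcellulose/0.4% Tween80 in water). Tumour volume (W2×L/2) and body weight recorded daily.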

[5] = tested on: Mast/stem cell growth factor receptor Kit (Homo sapiens), P10721 [V654A]; experiment: Inhibition of TEL-fused cKIT V654A mutant (unknown origin) expressed in mouse BA/F3 cells assessed as cell growth inhibition after 72 hrs by cell titer-glo assay; type: cell-based
In short: (§2)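 Cells seeded at 3000 per well and exposed to serial compound dilutions for 72 h. Viability read by CellTiter-Glo luminescence and normalised to DMSO controls; mean of three independent measurements. BaF3 lines kept IL-3-free in RPMI 1640/10% FBS after retroviral transduction and puromycin selection. GIST lines grown in DMEM/10% FBS.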

[6] = biological target: Platelet-derived growth factor receptor beta (Homo sapiens) (UniProt P09619); experiment: Inhibition of TEL-fused partial length human PDGFRbeta expressed in mouse BA/F3 cells after 72 hrs by cell titer-glo assay; type: cell-based; in short: as §2
[7] = tested on: Mast/stem cell growth factor receptor Kit (Homo sapiens), P10721 [D816V]; experiment: Inhibition of TEL-fused cKIT D816V mutant (unknown origin) expressed in mouse BA/F3 cells assessed as cell growth inhibition after 72 hrs by cell titer-glo assay; type: cell-based; in short: as §2
[8] = biological target: T2, Mast/stem cell growth factor receptor Kit; experiment: Inhibition of His-tagged cKIT (unknown origin) expressed in Sf9 cells using Poly(4:1 Glu, Tyr) peptide as substrate after 1 hr by ADP-glo kinase assay
[9] = biological target: Cyclin-dependent kinase-like 2 (Homo sapiens) (UniProt Q92772); experiment: Inhibition of partial length human CDKL2 expressed in bacterial expression system assessed as activity remaining at 1 uM by kinome scan assay
[10] = biological target: T1, Mast/stem cell growth factor receptor Kit; experiment: Inhibition of cKIT T670I mutant in human GIST-5R cells assessed as downregulation of ERK phosphorylation at T202/204 after 1 hr by Western blot analysis; type: cell-based; in short: as §1
[11] = biological target: T1, Mast/stem cell growth factor receptor Kit; experiment: Inhibition of cKIT T670I mutant autophosphorylation at Y703 in human GIST-5R cells at 0.1 to 3 uM after 1 hr by Western blot analysis; type: cell-based; in short: as §1
[12] = biological target: T2, Mast/stem cell growth factor receptor Kit; experiment: Ratio of imatinib IC50 to compound IC50 for TEL-fused cKIT (unknown origin) expressed in mouse BA/F3 cells; type: cell-based
[13] = biological target: Proto-oncogene tyrosine-protein kinase receptor Ret (Homo sapiens) (UniProt P07949); experiment: Inhibition of partial length human RET expressed in bacterial expression system assessed as activity remaining at 1 uM by kinome scan assay
[14] = Half life in Sprague-Dawley rat at 1 mg/kg, iv measured up to 8 hrs post dosing; type: ADME, organism-based; conditions: in vivo
In short: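 Male Sprague-Dawley rats, 8 weeks old, fasted overnight; iv dosing from a 1 mg/mL solution in 5% DMSO/40% PEG400/55% saline. Jugular-vein blood (~0.2 mL, heparinised) taken at 1, 5, 15, 30 min and 1, 2, 4, 6, 8 h; plasma held at -80 °C until analysis; n=3.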

[15] = biological target: T2, Mast/stem cell growth factor receptor Kit; experiment: Inhibition of TEL-fused cKIT (unknown origin) expressed in mouse BA/F3 cells assessed as cell growth inhibition after 72 hrs by cell titer-glo assay; type: cell-based
[16] = biological target: T2, Mast/stem cell growth factor receptor Kit; experiment: Ratio of Imatinib IC50 to compound IC50 for wild type cKIT in human GIST-T1 cells; type: cell-based
[17] = tested on: Mast/stem cell growth factor receptor Kit (Homo sapiens), P10721 [N822K]; experiment: Inhibition of TEL-fused cKIT N822K mutant (unknown origin) expressed in mouse BA/F3 cells assessed as cell growth inhibition after 72 hrs by cell titer-glo assay; type: cell-based; in short: as §2
[18] = biological target: T2, Mast/stem cell growth factor receptor Kit; experiment: Inhibition of wild type cKIT autophosphorylation at Y823 in human GIST-T1 cells at 100 nM after 1 hr by Western blot analysis; type: cell-based; in short: as §1
[19] = tested on: Mast/stem cell growth factor receptor Kit (Homo sapiens), P10721 [V559D,V654A]; experiment: Inhibition of TEL-fused cKIT V559D/V654A double mutant (unknown origin) expressed in mouse BA/F3 cells assessed as cell growth inhibition after 72 hrs by cell titer-glo assay; type: cell-based; in short: as §2
[20] = biological target: Cyclin-dependent kinase-like 3 (Homo sapiens) (UniProt Q8IVW4); experiment: Inhibition of partial length human CDKL3 expressed in bacterial expression system assessed as activity remaining at 1 uM by kinome scan assay

T1 sequence (P10721 26-976 T670I limits assumed): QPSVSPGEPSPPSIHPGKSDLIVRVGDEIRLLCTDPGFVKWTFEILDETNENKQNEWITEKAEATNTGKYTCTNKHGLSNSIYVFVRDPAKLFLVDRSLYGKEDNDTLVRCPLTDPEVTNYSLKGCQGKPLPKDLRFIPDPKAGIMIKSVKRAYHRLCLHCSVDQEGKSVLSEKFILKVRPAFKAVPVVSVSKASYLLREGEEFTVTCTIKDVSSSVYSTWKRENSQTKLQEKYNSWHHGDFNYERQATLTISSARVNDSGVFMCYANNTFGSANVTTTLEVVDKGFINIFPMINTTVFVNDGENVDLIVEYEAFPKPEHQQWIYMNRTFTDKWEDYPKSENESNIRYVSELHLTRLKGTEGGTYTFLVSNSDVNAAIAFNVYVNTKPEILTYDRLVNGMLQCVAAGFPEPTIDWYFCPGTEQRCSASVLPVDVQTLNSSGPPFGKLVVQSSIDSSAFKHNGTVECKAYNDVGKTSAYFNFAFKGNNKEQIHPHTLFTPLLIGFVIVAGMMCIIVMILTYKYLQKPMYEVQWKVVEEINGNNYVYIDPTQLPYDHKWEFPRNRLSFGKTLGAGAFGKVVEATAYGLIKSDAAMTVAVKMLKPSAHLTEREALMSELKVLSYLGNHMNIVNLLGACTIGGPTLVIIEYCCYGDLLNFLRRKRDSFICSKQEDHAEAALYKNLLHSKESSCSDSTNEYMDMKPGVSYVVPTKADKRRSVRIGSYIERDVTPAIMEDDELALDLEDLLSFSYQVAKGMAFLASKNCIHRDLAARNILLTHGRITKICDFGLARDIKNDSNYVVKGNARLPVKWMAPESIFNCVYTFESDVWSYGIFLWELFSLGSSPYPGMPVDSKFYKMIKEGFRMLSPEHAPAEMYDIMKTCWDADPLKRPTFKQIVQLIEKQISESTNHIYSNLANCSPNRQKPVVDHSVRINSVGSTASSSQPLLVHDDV
T2 sequence (P10721 whole entry): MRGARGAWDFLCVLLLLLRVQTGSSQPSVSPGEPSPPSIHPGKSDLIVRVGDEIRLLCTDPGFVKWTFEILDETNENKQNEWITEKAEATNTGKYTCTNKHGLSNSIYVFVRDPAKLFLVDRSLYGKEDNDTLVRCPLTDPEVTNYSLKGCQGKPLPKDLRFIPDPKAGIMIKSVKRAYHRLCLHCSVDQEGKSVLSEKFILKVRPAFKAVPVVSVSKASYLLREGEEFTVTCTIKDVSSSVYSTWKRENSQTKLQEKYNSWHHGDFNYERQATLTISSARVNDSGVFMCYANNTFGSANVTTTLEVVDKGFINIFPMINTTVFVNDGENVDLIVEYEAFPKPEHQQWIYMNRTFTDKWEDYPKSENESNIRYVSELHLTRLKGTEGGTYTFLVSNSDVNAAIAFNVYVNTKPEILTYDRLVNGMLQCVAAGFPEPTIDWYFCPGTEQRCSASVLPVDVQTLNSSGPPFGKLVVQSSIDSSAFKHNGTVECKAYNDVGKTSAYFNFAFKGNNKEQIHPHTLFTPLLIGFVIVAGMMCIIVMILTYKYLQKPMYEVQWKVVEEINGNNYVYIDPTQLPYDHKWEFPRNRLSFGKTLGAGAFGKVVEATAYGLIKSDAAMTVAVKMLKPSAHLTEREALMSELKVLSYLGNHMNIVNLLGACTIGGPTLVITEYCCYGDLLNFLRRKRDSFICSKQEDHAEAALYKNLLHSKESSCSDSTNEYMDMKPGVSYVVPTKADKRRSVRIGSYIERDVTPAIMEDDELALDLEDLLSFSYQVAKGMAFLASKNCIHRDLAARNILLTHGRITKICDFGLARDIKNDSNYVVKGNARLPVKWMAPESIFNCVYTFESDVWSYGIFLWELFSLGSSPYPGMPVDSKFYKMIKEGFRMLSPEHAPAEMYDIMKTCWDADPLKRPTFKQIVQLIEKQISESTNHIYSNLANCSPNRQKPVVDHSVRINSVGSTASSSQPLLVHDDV
Proto-oncogene tyrosine-protein kinase receptor Ret (Homo sapiens), sequence (P07949 whole entry): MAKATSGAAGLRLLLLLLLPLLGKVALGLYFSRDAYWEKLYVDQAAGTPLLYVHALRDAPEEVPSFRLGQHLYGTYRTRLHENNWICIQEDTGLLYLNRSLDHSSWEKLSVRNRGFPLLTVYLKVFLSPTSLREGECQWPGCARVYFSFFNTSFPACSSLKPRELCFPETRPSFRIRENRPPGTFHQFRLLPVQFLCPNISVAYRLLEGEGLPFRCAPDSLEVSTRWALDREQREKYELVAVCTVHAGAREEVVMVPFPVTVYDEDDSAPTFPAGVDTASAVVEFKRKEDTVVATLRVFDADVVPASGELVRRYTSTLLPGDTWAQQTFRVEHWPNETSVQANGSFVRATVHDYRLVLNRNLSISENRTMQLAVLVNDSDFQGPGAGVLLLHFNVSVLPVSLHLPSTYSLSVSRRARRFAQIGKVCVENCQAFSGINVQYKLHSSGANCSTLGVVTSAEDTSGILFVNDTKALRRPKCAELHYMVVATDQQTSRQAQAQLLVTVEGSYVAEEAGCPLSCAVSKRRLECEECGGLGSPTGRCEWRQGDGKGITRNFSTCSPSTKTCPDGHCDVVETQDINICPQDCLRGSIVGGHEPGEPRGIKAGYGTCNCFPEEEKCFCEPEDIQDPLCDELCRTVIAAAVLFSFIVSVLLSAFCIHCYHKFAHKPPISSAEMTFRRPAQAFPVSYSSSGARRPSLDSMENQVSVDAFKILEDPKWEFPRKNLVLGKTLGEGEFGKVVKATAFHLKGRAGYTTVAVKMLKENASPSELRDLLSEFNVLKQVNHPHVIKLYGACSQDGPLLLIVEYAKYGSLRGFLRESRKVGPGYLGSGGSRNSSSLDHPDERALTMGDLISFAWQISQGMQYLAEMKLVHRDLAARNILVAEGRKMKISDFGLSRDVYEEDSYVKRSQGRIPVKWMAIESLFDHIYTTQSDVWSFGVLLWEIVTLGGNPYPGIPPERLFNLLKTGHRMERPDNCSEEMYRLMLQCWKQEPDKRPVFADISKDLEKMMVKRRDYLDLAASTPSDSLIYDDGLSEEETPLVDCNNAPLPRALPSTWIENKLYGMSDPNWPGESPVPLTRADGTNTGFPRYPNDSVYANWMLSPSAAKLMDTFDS
Mast/stem cell growth factor receptor Kit (Homo sapiens), P10721 [T670I], sequence (P10721 whole entry T670I, the tested form may be a part): as the sequence (P10721 whole entry) above, with T670I counted along it
Mast/stem cell growth factor receptor Kit (Homo sapiens), P10721 [D816V], sequence (P10721 whole entry D816V, the tested form may be a part): as the sequence (P10721 whole entry) above, with D816V counted along it

CCC(=O)NCC1CCN(c2ccc(NC(=O)Nc3cccc(Oc4ccnc5cc(OC)c(OC)cc45)c3)cc2C(F)(F)F)CC1
EC50 [1]: < 100 nM
EC50 [2]: < 100 nM
GI50 [3]: 26 nM
inhibition in vivo at 25 mg/kg [4]: 18.3%
GI50 [5]: 320 nM
GI50 [6]: 5 nM
GI50 [7]: 670 nM
IC50 [8]: 33 nM
Activity [9]: 0%
EC50 [10]: < 100 nM
EC50 [11]: < 100 nM
Ratio IC50 [12]: 10
Activity [13]: 0%
half-life [14]: 2.04 h
GI50 [15]: 57 nM
Ratio IC50 [16]: 7
GI50 [17]: 40 nM
inhibition [18]: Active
GI50 [19]: 360 nM
Activity [20]: 0.3%
